Measurements reported in ChEMBL document CHEMBL2417357, “Synthesis and antiprotozoal activities of benzyl phenyl ether diamidine derivatives” (Eur J Med Chem, 2013).
The source made the active and inactive calls. The calls are words filed in the database; no cut-off is given here.

What was measured:
[1] = system: Trypanosoma brucei rhodesiense; test: Antitrypanosomal activity against Trypanosoma brucei rhodesiense STIB900 infected in NMRI mouse assessed as mean survival days at 5 mg/kg, ip administered for 4 days; assay type: functional; conditions: route intraperitoneal
In short: (§1)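 Female NMRI mice, acute infection model with T. b. rhodesiense STIB900. Compound given as a single daily dose for four days, intraperitoneally or orally. Cure means survival to 60 days post-infection without parasitaemia relapse. Mean survival recorded in days.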

[2] = Selectivity index, ratio of IC50 for rat L6 cells to IC50 for Trypanosoma brucei rhodesiense STIB900; assay type: toxicity, cell-based; conditions: read-out: Ratio IC50
In short: (§2)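 SI = IC50 in rat L6 myoblasts / IC50 against the parasite (T. b. rhodesiense STIB900 or P. falciparum K1). Each IC50 is the average of duplicate determinations.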

L6 = test: Cytotoxicity against rat L6 cells after 72 hrs by Alamar blue assay; assay type: cell-based; conditions: L6, 72 h
In short: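 Rat L6 myoblast cells; cytotoxic IC50 taken as the average of duplicate determinations.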

[3] = system: Trypanosoma brucei rhodesiense; test: Antitrypanosomal activity against Trypanosoma brucei rhodesiense STIB900 after 72 hrs by Alamar blue assay; assay type: functional, organism-based; conditions: STIB900, 72 h
Plasmodium falciparum = test: Antiplasmodial activity against chloroquine-resistant Plasmodium falciparum K1; assay type: functional, organism-based
In short: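 Chloroquine-resistant K1 strain tested in vitro. IC50 is the average of duplicate determinations.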

[4] = Selectivity index, ratio of IC50 for rat L6 cells to IC50 for chloroquine-resistant Plasmodium falciparum K1; assay type: toxicity, cell-based; conditions: read-out: Ratio IC50; in short: as §2
Leishmania donovani = test: Antileishmanial activity against amastigotes of Leishmania donovani MHOM/SD/62/IS-CL2D; assay type: functional, organism-based
In short: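 Axenic amastigotes of L. donovani MHOM/SD/62/IS-CL2D; IC50 taken as the average of at least two determinations.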

[5] = Selectivity index, ratio of IC50 for rat L6 cells to IC50 for amastigotes of Leishmania donovani; assay type: toxicity, cell-based; conditions: read-out: Ratio IC50
In short: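 SI = IC50 in rat L6 myoblasts / IC50 against L. donovani MHOM/SD/62/IS-CL2D axenic amastigotes. The amastigote IC50 is the average of at least two determinations; the L6 IC50 is the average of duplicates.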

[6] = system: Trypanosoma brucei rhodesiense; test: Antitrypanosomal activity against Trypanosoma brucei rhodesiense STIB900 infected in NMRI mouse assessed as mean survival days at 25 mg/kg, po administered for 4 days; assay type: functional; in short: as §1
[7] = system: Trypanosoma brucei rhodesiense; test: Antitrypanosomal activity against Trypanosoma brucei rhodesiense STIB900 infected in NMRI mouse assessed as cured animal at 25 mg/kg, po administered for 4 days; assay type: functional, organism-based; parameters: dose 25 mg/kg
In short: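 Acute model in female NMRI mice infected with T. b. rhodesiense STIB900. Single daily doses given for four days, intraperitoneally or orally. Mice surviving 60 days post-infection without parasitaemia relapse counted as cured; result reported as cured/infected out of 4 mice per group, with mean survival in days.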

Compound `N=C(N)c1ccc(-c2ccc(-c3ccc(C(=N)N)cc3)o2)cc1` [FURAMIDINE] has an MSD [1] greater than 46 days.

`N=C(N)c1ccc(COc2ccc(N)cc2)cc1` gave a selectivity ratio [2] greater than 90, an IC50 (L6) greater than 271 µM and an IC50 [3] of 3000 nM. It also gave an IC50 (Plasmodium falciparum) of 2560 nM and a selectivity ratio [4] greater than 106.

Work on `N=C(N)c1ccc(COc2ccccc2)cc1` yielded a selectivity ratio [2] of 45, an IC50 (L6) of 167 µM and an IC50 [3] of 3710 nM. It also gave an IC50 (Plasmodium falciparum) greater than 3560 nM and a selectivity ratio [4] of less than 47.

In the case of `N=C(N)c1ccc(OCCCCCOc2ccc(C(=N)N)cc2)cc1` [PENTAMIDINE], the MSD [1] is reported as greater than 38 days.

`CC(C)NC(=N)c1ccc(COc2ccc(C(=N)NC(C)C)cc2)cc1` gave an IC50 (Leishmania donovani) of 26.6 µM, a selectivity ratio [5] greater than 5 and a selectivity ratio [2] greater than 107. It also gave an IC50 (L6) greater than 144 µM, an IC50 [3] of 1350 nM and an IC50 (Plasmodium falciparum) of 20 nM. The selectivity ratio [4] was greater than 7370.

For `CO/N=C(\N)c1ccc(COc2c(OC)cc(/C(N)=N/OC)cc2OC)cc1.Cl.Cl`, the MSD [6] was 11.75 days, the IC50 (Leishmania donovani) was 100 µM and the Activity [7] was “inactive”. The selectivity ratio [5] was greater than 2, the selectivity ratio [2] was greater than 1 and the IC50 (L6) was greater than 190 µM. The IC50 [3] was 129000 nM and the IC50 (Plasmodium falciparum) was greater than 10600 nM.

`N=C(N)c1ccc(COc2cccc([N+](=O)[O-])c2)cc1` showed a selectivity ratio [2] of 27, an IC50 (L6) of 57.8 µM and an IC50 [3] of 2120 nM. The IC50 (Plasmodium falciparum) was greater than 3250 nM and the selectivity ratio [4] was less than 18.

Work on `CO/N=C(\N)c1cccc(COc2c(I)cc(/C(N)=N/OC)cc2OC)c1.Cl.Cl` yielded an MSD [6] of 40.25 days, an IC50 (Leishmania donovani) greater than 100 µM and a selectivity ratio [5] of less than 1. For the same compound, the selectivity ratio [2] was 1, the IC50 (L6) was 81.4 µM and the IC50 [3] was 75100 nM. For the same compound, the IC50 (Plasmodium falciparum) was 1120 nM and the selectivity ratio [4] was 73.

`N=C(N)c1cccc(COc2cccc([N+](=O)[O-])c2)c1` gave a selectivity ratio [2] of 14, an IC50 (L6) of 104 µM and an IC50 [3] of 7280 nM. For the same compound, the IC50 (Plasmodium falciparum) was greater than 3070 nM and the selectivity ratio [4] was less than 34.

With `N=C(N)c1cc(I)c(OCc2cccc([N+](=O)[O-])c2)c(I)c1` the IC50 (Leishmania donovani) was 34.3 µM, the selectivity ratio [5] was less than 1 and the selectivity ratio [2] was 3. It also gave an IC50 (L6) of 7.72 µM, an IC50 [3] of 2660 nM and an IC50 (Plasmodium falciparum) of 296 nM. For the same compound, the selectivity ratio [4] was 26.

For `N=C(N)c1cccc(OCc2ccccc2)c1`, the selectivity ratio [2] was 17, the IC50 (L6) was 156 µM and the IC50 [3] was 9320 nM. It also gave an IC50 (Plasmodium falciparum) greater than 3810 nM and a selectivity ratio [4] of less than 41.

Work on `COc1ccc(OCc2ccc(C(=N)N)cc2)cc1` yielded a selectivity ratio [2] of 36, an IC50 (L6) of 143 µM and an IC50 [3] of 3950 nM. For the same compound, the IC50 (Plasmodium falciparum) was greater than 3420 nM and the selectivity ratio [4] was less than 42.

For `N=C(N)c1cccc(COc2ccc(C(=N)N)cc2I)c1`, the IC50 (Leishmania donovani) was 1.27 µM, the selectivity ratio [5] was 5 and the selectivity ratio [2] was 1190. It also gave an IC50 (L6) of 6.06 µM, an IC50 [3] of 5 nM and an IC50 (Plasmodium falciparum) of 13 nM. It also gave a selectivity ratio [4] of 477 and an MSD [1] greater than 31.25 days.

`CC(C)c1ccc(OCc2ccc(C(=N)N)cc2)cc1` gave an IC50 (Leishmania donovani) of 49.5 µM, a selectivity ratio [5] of less than 1 and a selectivity ratio [2] of 4. The IC50 (L6) was 5.36 µM, the IC50 [3] was 1290 nM and the IC50 (Plasmodium falciparum) was 2370 nM. It also gave a selectivity ratio [4] of 3.

For `N=C(N)c1ccc(OCc2ccc([N+](=O)[O-])cc2)c(I)c1`, the IC50 (Leishmania donovani) was greater than 50 µM, the selectivity ratio [5] was less than 1 and the selectivity ratio [2] was 6. The IC50 (L6) was 10.7 µM, the IC50 [3] was 1900 nM and the IC50 (Plasmodium falciparum) was 951 nM. For the same compound, the selectivity ratio [4] was 11.

`C[C@@H]1CC[C@H]2[C@@H](C)C(=O)O[C@@H]3O[C@@]4(C)CC[C@@H]1[C@]32OO4` [ARTEMISININ] gave an IC50 (L6) greater than 319 µM and an IC50 (Plasmodium falciparum) of 4.1 nM.

Compound `N=C(N)c1ccc(COc2ccc(C(=N)N)cc2I)cc1` has an IC50 (Leishmania donovani) of 1.94 µM, a selectivity ratio [5] of 3 and a selectivity ratio [2] of 312. For the same compound, the IC50 (L6) was 5.3 µM, the IC50 [3] was 17 nM and the IC50 (Plasmodium falciparum) was 6 nM. The selectivity ratio [4] was 898 and the MSD [1] was greater than 41.5 days.

In the case of `CO/N=C(\N)c1cccc(COc2c(OC)cc(/C(N)=N/OC)cc2OC)c1.Cl.Cl`, the MSD [6] is reported as 15 days, the IC50 (Leishmania donovani) is reported as greater than 100 µM and the Activity [7] is reported as “inactive”. The selectivity ratio [5] was less than 2, the selectivity ratio [2] was greater than 1 and the IC50 (L6) was greater than 188 µM. For the same compound, the IC50 [3] was 109000 nM and the IC50 (Plasmodium falciparum) was greater than 10400 nM.
